The text below walks through data of ChEMBL document CHEMBL5532752, “Integrating a quinone substructure into histone deacetylase inhibitors to cope with Alzheimer's disease and cancer” (RSC Med Chem, 2024).

Active and inactive are the calls of the source. The rule behind the calls is not given here. Bounds are passed on as bounds.

The subject of assay [1] is SH-SY5Y. The experiment in a line: Cytotoxicity against human SH-SY5Y cells assessed as reduction in cell viability pretreated with SFN followed by compound treatment by MUH reagent based spectrophotometric analysis. The class given is functional.
The subject of assay [2] is SH-SY5Y. The experiment in a line: Induction of oxidative stress in human SH-SY5Y cells assessed as increase in ROS production at 2 uM incubated for 24 hrs by DCFH-DA staining based fluorescence analysis. The class given is functional, cell-based. In outline: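 SH-SY5Y plated 1 × 10⁴ cells/well, allowed 24 h to adhere, then given 2 μM compound or vehicle for 24 h. Cells PBS-washed and loaded with 10 μM DCFDA in DMEM for 30 min, washed again; fluorescence at ex 485/em 535 nm normalized to protein content (Lowry). n = 5; mean ± SD, triplicate.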

In assay [3] the target is Histone deacetylase 2 (Homo sapiens, UniProt Q92769). The experiment in a line: Inhibition of human recombinant HDAC2 using aminoluciferin-conjugated histone 4 derived acetylated lysine peptide as substrate incubated for 30 mins by bio-luminogenic assay.
Histone deacetylase 2, sequence (Q92769 whole entry): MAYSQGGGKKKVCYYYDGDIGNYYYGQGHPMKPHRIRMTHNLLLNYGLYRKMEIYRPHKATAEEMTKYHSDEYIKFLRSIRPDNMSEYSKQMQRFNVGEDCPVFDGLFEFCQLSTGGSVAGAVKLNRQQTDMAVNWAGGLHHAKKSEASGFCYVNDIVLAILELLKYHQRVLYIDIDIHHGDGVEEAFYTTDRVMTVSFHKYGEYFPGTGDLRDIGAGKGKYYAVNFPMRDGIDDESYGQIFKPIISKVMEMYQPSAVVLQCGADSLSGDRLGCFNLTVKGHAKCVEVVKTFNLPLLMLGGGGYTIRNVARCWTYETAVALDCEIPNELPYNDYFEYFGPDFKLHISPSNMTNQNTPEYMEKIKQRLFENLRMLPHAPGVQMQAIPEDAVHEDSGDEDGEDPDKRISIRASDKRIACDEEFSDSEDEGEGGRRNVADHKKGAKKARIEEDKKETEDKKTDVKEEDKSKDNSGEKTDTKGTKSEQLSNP
Assay [4] relates to SH-SY5Y. The experiment in a line: Cytotoxicity against human SH-SY5Y cells assessed as reduction in cell viability incubated for 24 hrs by MUH reagent based spectrophotometric analysis. The class given is functional.
For assay [5], the system named is SH-SY5Y. The experiment in a line: Cytotoxicity against human SH-SY5Y cells assessed as reduction in cell viability incubated for 72 hrs by MUH reagent based spectrophotometric analysis. In kind it is functional. The essentials:
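SH-SY5Y in DMEM/10% FBS seeded 0.75 × 10⁴ cells/well, after 24 h treated with 0.1–100 μM for 24, 48 or 72 h. Washed, incubated with MUH 0.01 mg/mL in PBS 30 min at 37 °C in the dark; fluorescence ex 330/em 450 nm, normalized to untreated cells. IC50 by nonlinear regression, log(inhibitor) vs normalized response.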

The test system of assay [6] is SH-SY5Y. The assay can be described thus: Antioxidant activity in human SH-SY5Y cells assessed as protection against […]-induced oxidative stress at 2 uM pretreated for 24 hrs followed by incubation with […] for 30 mins by DCFH-DA staining based fluorescence analysis. The class given is functional, cell-based. To be noted: time 24.5 hrs. In outline: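 SH-SY5Y seeded 1 × 10⁴ cells/well, adhered 24 h, exposed to 2 μM compound or vehicle for 24 h, then loaded with 10 μM DCFDA in DMEM for 30 min; stress induced afterwards with 100 μM TBH in PBS for 30 min. Fluorescence read at ex 485/em 535 nm, normalized to Lowry protein; n = 5, triplicate.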

For assay [7], the target named is T1, Protein deacetylase HDAC6 (Homo sapiens, UniProt Q9UBN7).
T1 sequence (Q9UBN7 whole entry): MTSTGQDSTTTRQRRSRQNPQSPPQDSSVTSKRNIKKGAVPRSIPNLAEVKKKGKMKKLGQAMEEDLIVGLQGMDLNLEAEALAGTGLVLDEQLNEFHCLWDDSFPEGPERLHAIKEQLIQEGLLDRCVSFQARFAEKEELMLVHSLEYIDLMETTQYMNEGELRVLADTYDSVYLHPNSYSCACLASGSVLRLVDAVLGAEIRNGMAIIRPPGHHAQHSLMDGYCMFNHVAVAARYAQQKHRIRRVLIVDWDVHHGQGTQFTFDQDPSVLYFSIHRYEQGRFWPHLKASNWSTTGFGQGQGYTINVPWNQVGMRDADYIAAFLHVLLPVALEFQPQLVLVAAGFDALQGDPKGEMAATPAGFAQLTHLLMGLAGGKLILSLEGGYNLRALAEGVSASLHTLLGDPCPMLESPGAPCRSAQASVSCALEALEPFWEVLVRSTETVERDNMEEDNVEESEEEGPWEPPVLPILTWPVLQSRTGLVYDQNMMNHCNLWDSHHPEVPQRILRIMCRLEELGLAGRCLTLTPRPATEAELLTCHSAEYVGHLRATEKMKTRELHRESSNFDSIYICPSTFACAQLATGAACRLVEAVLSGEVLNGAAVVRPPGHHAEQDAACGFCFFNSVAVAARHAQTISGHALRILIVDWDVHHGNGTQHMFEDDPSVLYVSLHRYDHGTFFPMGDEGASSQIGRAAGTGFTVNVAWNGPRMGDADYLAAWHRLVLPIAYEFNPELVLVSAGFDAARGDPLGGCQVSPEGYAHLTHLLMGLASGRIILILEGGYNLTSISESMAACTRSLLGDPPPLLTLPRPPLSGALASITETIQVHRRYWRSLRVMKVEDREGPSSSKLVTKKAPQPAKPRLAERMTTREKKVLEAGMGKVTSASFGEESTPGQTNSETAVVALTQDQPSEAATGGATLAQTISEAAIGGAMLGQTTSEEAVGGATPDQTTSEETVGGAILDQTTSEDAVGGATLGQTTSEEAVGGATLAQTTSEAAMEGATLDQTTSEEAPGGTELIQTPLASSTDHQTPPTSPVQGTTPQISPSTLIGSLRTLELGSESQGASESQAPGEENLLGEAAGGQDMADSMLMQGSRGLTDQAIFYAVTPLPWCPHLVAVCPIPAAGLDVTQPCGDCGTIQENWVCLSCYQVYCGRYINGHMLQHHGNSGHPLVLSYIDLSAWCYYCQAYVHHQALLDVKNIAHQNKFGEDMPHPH
The assay can be described thus: Inhibition of human recombinant HDAC6 using aminoluciferin-conjugated histone 4 derived acetylated lysine peptide as substrate incubated for 30 mins by bio-luminogenic assay.

The target in assay [8] is Histone deacetylase (Homo sapiens) (UniProt Q13547+O15379+Q9UBN7+Q92769+Q9UQL6+Q8WUI4+Q9BY41+Q96DB2+P56524+Q9UKV0+Q969S8). The assay can be described thus: Inhibition of HDAC in human SH-SY5Y cells assessed as hyperacetylation of histone H2/H3 at 5 uM incubated for 6 hrs by western blot analysis. In kind it is cell-based. The essentials:
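SH-SY5Y seeded at 20 × 10⁴ cells/cm², after 48 h given 5 μM compound or vehicle for 6 h. Nuclei isolated, histones acid-extracted (0.4 N H2SO4, 4 °C 1 h), acetone-precipitated, run on 15% gel and blotted with anti-acetyl-lysine antibody, ECL detection; densitometry normalized to H1.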

Assay [9] has as its system SH-SY5Y. The experiment in a line: Cytotoxicity against human SH-SY5Y cells assessed as reduction in cell viability incubated for 48 hrs by MUH reagent based spectrophotometric analysis. In kind it is functional.
Assay [10] has as its system SH-SY5Y. The assay can be described thus: Neuroprotective activity against H2O2-induced cytotoxicity in human SH-SY5Y cells assessed as increase in cell viability at 1 to 50 uM pretreated for 24 hrs followed by incubation for 1 hr with H2O2 and incubated in drug-free medium for 22 hrs by MUH reagent based spectrophotometric analysis. The class given is functional. To be noted: dose 1-50 µM, time 25.0 hrs. The essentials: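 SH-SY5Y pretreated 24 h with 1, 10 or 50 μM compound, exposed 1 h to H2O2, then 22 h recovery in drug-free complete medium. H2O2 level printed as 300 μM in methods but 600 μM in figure legend. Viability by MUH fluorescence (ex 330/em 450 nm) vs untreated cells; one-way ANOVA, Tukey.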

Assay [11] deals with SH-SY5Y. The experiment in a line: Potentiation of H2O2-induced cytotoxicity in human SH-SY5Y cells assessed as cell viability at 50 uM pretreated for 24 hrs followed by incubation for 1 hr with H2O2 and incubated in drug-free medium for 22 hrs by MUH reagent based spectrophotometric analysis (reference value: 50.8%). To be noted: time 25 hrs, read-out: Activity. In kind it is functional.

As a reminder, the IC50 is the concentration that inhibits the measured activity by half. For the molecule `CC1=C(NCc2ccc(C(=O)Nc3ccccc3N)cc2)C(=O)c2ccccc2C1=O`, the result in [1] and in assay [2] was Active. For the same molecule, the half-inhibitory concentration (IC50) amounted to 2.1 µM in assay [3]; 1560 nM in assay [4]; 620 nM in assay [5]; 3.76 µM in [7]; 780 nM in [9]. In addition, the result in assay [6] was inactive. The inhibition entry in assay [8] was “Active”.
Turning to `CC1=C(NCCCCNC(=O)CS)C(=O)c2ccccc2C1=O`, the result in assay [2], in assay [6] and in assay [10] was inactive. For the same molecule, the half-maximal inhibitory concentration (IC50) in assay [3] was 25.2 µM; in assay [4], above 100000 nM; in [5], above 100000 nM; in assay [7], 30 µM; in assay [9], above 100000 nM. The viability at 50 µM in assay [11] was 28.2%.
